Experimental data from article PMC4179762 (Drug Design, Development and Therapy, 2014).

Tests used:
hH3R [1] = biological target: T1, hH3R (Homo sapiens, UniProt Q9Y5N1); test: hH3R radioligand competition binding assay
Method in brief: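 HEK-293 membranes stably expressing hH3R, sonicated at 4°C, in 12.5 mM MgCl2/100 mM NaCl/75 mM Tris-HCl pH 7.4; 20–25 μg/well. […] Unlabeled histamine defined non-specific binding. PEI-treated GF/B filtration, scintillation counting, nonlinear fit; Ki by Cheng–Prusoff.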

hH4R [2] = biological target: T2, hH4R (Homo sapiens, UniProt Q9H3N8); test: Metric analyses; settings: LELP=clogP/LE
hH4R [3] = biological target: T2, hH4R; test: hH4R radioligand competition binding assay; settings: compared to compound 3
Method in brief: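 Sf9 membranes co-expressing hH4R with Gαi2 and Gβ1γ2, pelleted (16,000 g, 10 min, 4°C) into 12.5 mM MgCl2/1 mM EDTA/75 mM Tris-HCl pH 7.4; 35 μg/well. Incubated 60 min, 25°C, shaking, with 10 nM [3H]histamine and seven test concentrations (0.1 nM–100 μM), triplicate. Non-specific binding with 100 μM histamine. PEI-treated GF/B filtration, scintillation counting; Ki by Cheng–Prusoff.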

hH3R [4] = biological target: T1, hH3R; test: Metric analyses; settings: LELP=clogP/LE
hH3R [5] = biological target: T1, hH3R; test: hH3R saturation binding experiments with [3H]Nα-methylhistamine

T1 sequence (Q9Y5N1 whole entry): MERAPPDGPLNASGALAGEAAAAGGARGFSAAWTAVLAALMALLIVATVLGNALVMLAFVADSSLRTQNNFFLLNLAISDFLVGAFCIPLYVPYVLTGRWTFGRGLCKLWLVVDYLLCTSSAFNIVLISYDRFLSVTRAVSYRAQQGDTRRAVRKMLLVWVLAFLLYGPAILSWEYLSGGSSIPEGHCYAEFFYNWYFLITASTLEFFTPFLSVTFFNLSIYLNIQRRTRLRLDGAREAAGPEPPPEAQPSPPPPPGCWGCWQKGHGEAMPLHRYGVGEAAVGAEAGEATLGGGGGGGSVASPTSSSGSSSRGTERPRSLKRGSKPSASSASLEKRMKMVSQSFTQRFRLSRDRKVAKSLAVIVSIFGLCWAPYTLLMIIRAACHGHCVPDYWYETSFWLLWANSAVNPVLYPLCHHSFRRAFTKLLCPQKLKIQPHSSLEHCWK

LELP (hH4R) (hH4R [2])	LELP (hH3R) (hH3R [4])	Molecule	also measured
23.57	12.79	c1ccc(CNc2ccnc(Nc3ccc(OCCCN4CCCCC4)cc3)n2)cc1 [Compound 5, N^4-benzyl-N^2-(4-(3-(piperidin-1-yl)propoxy)phenyl)pyrimidin-2,4-diamine]	Ratio hH4R/hH3R (hH3R [1]; receptor subtype selectivity, Ki hH4R / Ki hH3R): more than 6,500
17.82	13.55	CN1CCN(CCCOc2ccc(Nc3nccc(NCc4ccccc4)n3)cc2)CC1 [Compound 6, N^4-benzyl-N^2-(4-(3-(4-methylpiperazin-1-yl)propoxy)phenyl)pyrimidin-2,4-diamine]	

Continued, molecule first:

Molecule	LELP (hH4R) (hH4R [2])	LELP (hH3R) (hH3R [4])	also measured
6-(4-methylpiperazin-1-yl)-N-(4-(3-(piperidin-1-yl)propoxy)benzyl)pyrimidin-2,4-diamine [Compound 4]	13.11		fold weaker affinity for hH3Rs (hH3R [1]; compared to compound 3): ~5 ×; fold higher affinity for hH4Rs (hH4R [3]): 3 ×
CN1CCN(c2cc(Nc3ccc(OCCCN4CCCCC4)cc3)nc(N)n2)CC1 [Compound 3, 6-(4-methylpiperazin-1-yl)-N^4-(4-(3-(piperidin-1-yl)propoxy)phenyl)pyrimidin-2,4-diamine]	15.17		fold increased affinity for hH3R (hH3R [1]; vs compound 2): 49 ×
CNCCc1cnc[nH]1 [[^3H] N^α-MeHA, [^3H]N^α-methylhistamine]			Kd (hH3R [5]; read-out: Kd value of radioligand at hH3R, HEK-293 membranes): 2.98 nM
[3H]CNCCc1cnc[nH]1 [[^3H] N^α-MeHA, [^3H]N^α-methylhistamine]			pKd of radioligand at hH3R (hH3R [5]; HEK-293 membranes): 8.53±0.01
